ChEMBL document CHEMBL3232810, “Synthesis, biological evaluation and 3D-QSAR studies of new chalcone derivatives as inhibitors of human P-glycoprotein” (Bioorg Med Chem, 2014)

The compounds below were run against ATP-dependent translocase ABCB1 (Homo sapiens, UniProt P08183) (assay: Inhibition of P-gp-mediated daunorubicin efflux in human CCRF-CEM/VCR1000 cells measured within 1 hr by FACS flow cytometry).
Method in brief: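 CCRF vcr1000 cells kept in RPMI 1640 with 10% FCS and 1000 ng/mL vincristine; vincristine washed out 1 week before use. Cells at 1×10⁶/mL were preloaded with daunorubicin (3 µmol/L final), 30 min, 37 °C. After pelleting they were resuspended in warm medium with inhibitor, eight concentrations (1:3 serial), top 20–200 µM. Aliquots at 0, 60, 120, 180 and 240 s went into ice-cold stop solution (5 µmol/L GPV31 final). Initial efflux rates came from linear regression, and IC50 from a Hill-equation fit of rate versus concentration.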

Chain of ATP-dependent translocase ABCB1 (P08183 whole entry): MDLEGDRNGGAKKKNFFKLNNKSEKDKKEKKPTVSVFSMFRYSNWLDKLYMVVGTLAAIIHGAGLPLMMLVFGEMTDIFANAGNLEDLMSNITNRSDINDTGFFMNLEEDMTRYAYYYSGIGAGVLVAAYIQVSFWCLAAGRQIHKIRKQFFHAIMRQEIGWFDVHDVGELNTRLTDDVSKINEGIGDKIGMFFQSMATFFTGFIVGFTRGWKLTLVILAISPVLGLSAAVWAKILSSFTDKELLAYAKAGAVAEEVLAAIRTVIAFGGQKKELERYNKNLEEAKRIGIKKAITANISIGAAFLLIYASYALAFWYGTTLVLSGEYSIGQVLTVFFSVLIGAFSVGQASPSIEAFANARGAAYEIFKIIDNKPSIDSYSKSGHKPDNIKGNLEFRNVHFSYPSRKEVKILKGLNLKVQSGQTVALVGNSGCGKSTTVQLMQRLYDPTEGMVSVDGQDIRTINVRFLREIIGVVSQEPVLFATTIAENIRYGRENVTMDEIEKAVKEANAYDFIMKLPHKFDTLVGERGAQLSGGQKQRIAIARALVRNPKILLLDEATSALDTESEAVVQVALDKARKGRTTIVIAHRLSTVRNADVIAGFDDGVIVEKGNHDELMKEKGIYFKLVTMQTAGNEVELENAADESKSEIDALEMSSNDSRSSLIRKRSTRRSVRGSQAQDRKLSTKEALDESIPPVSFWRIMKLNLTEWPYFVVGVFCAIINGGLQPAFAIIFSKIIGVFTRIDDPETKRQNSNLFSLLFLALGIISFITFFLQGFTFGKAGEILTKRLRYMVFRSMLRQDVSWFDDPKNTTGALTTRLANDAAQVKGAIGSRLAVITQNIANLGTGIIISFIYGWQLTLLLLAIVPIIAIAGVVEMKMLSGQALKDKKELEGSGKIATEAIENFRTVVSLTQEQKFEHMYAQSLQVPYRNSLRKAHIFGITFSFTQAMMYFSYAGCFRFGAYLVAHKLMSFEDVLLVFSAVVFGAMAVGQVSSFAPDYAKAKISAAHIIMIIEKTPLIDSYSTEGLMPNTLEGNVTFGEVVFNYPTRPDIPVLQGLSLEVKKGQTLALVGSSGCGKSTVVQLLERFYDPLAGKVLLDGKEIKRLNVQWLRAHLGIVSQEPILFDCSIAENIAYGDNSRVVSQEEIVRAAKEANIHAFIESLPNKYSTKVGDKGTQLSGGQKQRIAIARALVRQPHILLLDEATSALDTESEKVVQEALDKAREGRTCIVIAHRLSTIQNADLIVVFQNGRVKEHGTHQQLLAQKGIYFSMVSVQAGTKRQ

IC50 [nM] | SMILES
130 | COc1cc2c(cc1OC)C(=O)/C(=C/c1ccc(N(C)C)cc1)C2
1740 | COc1ccc2c(c1)CC/C(=C\C=C\c1cc(OC)c(OC)c(OC)c1)C2=O
8510 | COc1ccccc1C(=O)/C=C/c1c(C)cc(C)cc1C
2750 | COc1ccc(C(=O)/C=C/c2ccc(OC)c3ccccc23)cc1OC
1380 | COc1ccccc1/C=C/C=C/C(=O)c1cc(OC)c(OC)c(OC)c1
12000 | COc1ccccc1/C=C/C=C/C(=O)c1cc(OC)c(O)c(OC)c1
650 | COc1cc(C(=O)/C=C/c2ccccc2SC)cc(OC)c1OC
870 | COc1cc(C(=O)/C=C/C=C/c2ccccc2SC)cc(OC)c1OC
40 | COc1cc2c(cc1OC)C(=O)/C(=C/C=C/c1ccc(N(C)C)cc1)C2
3550 | COc1ccc2c(c1)CC/C(=C\c1ccc3ccccc3c1)C2=O
140 | COc1cc2c(cc1OC)C(=O)/C(=C/C=C/c1cc(OC)c(OC)c(OC)c1)CC2
1150 | COc1ccc2c(c1)C(=O)/C(=C/C=C/c1cc(OC)c(OC)c(OC)c1)C2
2630 | COc1cc(/C=C/C=C2\Cc3ccc(OC)c(OC)c3C2=O)cc(OC)c1OC
2330 | COc1cc(/C=C/C=C2\Cc3ccc(OC)c(OC)c3C2=O)ccc1O
3890 | COc1ccc2c(c1)C/C(=C\C=C\c1ccccc1OC)C2=O
141000 | COc1cc(C(=O)/C=C/c2ccc(C(=O)O)cc2)cc(OC)c1OC
140 | COc1ccc(C(=O)/C=C/c2cccc(/C=C/C(=O)c3ccc(OC)c(OC)c3)c2)cc1OC
120 | COc1cc(C(=O)/C=C/c2cccc(/C=C/C(=O)c3cc(OC)c(OC)c(OC)c3)c2)cc(OC)c1OC
140 | COc1cc(/C=C/C(=O)c2cccc(C(=O)/C=C/c3cc(OC)c(OC)c(OC)c3)c2)cc(OC)c1OC
60 | COc1cc(/C=C/C=C/C(=O)c2cccc(C(=O)/C=C/C=C/c3cc(OC)c(OC)c(OC)c3)c2)cc(OC)c1OC
20400 | COC(=O)C1=C(O)/C(=C/C=C/c2ccccc2OC)CCC1
